TRPC6 activator: mouse TRPC6 channel activation. HEK293-TRPC6 membrane potential dye fluorescence; stronger effect = higher value. 310,000 tested, 0.13% active. Q61143. B-score at 10 µM;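 active = B-score of the integrated fluorescence ratio above library mean plus 3 SD, and starting fluorescence ratio within library mean plus 5 SD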;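 also: higher score means more depolarization so channel activation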
TRPC4 act: TRPC4 (mouse) channel activation | 310,000 tested, 0.49% active | B-score at 10 µM | Q9QUQ5 | HEK293 TRPC4beta/mu-opioid, Fluo4 calcium fluorescence; stronger effect = higher value;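 active = B-score above 5 SD of library B-scores, and initial fluorescence ratio not above library mean plus 5 SD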;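 also: positive B-score marks a calcium rise read as TRPC4 activation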
Target sequence (Q9QUQ5 whole entry, looked up): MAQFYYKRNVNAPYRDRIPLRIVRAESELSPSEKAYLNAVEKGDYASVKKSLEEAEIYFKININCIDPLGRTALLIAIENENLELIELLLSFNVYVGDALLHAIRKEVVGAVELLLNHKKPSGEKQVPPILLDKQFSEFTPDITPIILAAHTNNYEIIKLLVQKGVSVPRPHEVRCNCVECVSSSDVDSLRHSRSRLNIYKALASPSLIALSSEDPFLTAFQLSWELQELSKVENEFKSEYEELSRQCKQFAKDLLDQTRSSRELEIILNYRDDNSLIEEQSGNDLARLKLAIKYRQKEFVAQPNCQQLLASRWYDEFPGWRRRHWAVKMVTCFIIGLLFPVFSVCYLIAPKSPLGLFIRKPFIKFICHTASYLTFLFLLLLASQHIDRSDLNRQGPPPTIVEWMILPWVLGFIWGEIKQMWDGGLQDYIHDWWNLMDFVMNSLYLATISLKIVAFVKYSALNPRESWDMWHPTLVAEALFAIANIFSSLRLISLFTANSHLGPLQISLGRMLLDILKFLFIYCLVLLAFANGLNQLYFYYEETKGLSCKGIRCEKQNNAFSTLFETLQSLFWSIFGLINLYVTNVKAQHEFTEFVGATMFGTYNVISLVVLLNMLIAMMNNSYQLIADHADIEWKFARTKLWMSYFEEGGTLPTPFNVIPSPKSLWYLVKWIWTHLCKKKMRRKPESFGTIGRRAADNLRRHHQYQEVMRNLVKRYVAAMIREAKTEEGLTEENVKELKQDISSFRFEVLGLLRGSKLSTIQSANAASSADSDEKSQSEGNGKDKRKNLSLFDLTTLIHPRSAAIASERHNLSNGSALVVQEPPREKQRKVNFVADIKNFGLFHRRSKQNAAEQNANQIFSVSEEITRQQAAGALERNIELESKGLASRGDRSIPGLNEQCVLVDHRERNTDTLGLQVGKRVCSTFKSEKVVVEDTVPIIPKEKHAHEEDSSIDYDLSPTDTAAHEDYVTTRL
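Material: TRPC4beta and mu-opioid receptor HEK293 stable cells | Incubation: 45 min room-temperature Fluo4 loading, 110 s read | Detection: Kinetic Fluo4 calcium fluorescence | Measure: Integrated baseline-normalised fluorescence ratio, converted to per-well B score | Benchmarks: Low control buffer alone, high control maximal DAMGO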
TRPC6 inh: mouse TRPC6 channel inhibition | Q61143 | HEK293-TRPC6, membrane potential dye, ACh-evoked depolarization; stronger effect = lower value | B-score at 10 µM | 310,000 tested, 1.1% active | AID 2553;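 active = B-score under library mean minus 3 SD, initial fluorescence not abnormally high, positive integrated signal ratio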;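 also: B-score derived from integrated fluorescence ratio over the kinetic read; more negative B-score means stronger inhibition of depolarization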
TRPC4 block: inhibitors of mouse TRPC4 channel. Q9QUQ5. HEK293 TRPC4beta/mu-opioid, DAMGO-evoked Fluo4 calcium flux; stronger effect = lower value. B-score at 10 µM. 300,000 tested, 0.39% active. AID 2247;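 active = B-score over 3 SD under the library average, no early fluorescence shift, positive overall ratio signal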
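test system = HEK293 cells with stable TRPC4beta plus mu-opioid receptor expression | detection = Fluo4 Ca2+ flux fluorescence | read-out = integrated fluorescence ratio relative to baseline, converted to per-well B score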
TRPC4 PAM: allosteric potentiators of mouse TRPC4 channel. HEK293 TRPC4beta/mu-opioid, DAMGO EC20, Fluo-4 Ca2+ flux; stronger effect = higher value. B-score at 10 µM. 310,000 tested, 0.42% active;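 active = B-score of calcium response area above 5 SD of library B-scores, with initial fluorescence ratio within 5 SD of library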;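 also: B-score of integrated fluorescence ratio over time as area under calcium response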
TRPC4 sel inh 2: second selectivity test of TRPC6 inhibitors: effect on mouse TRPC4; shares compounds with TRPC6 inh; AID 2776; inhibition, % at 10 µM; HEK293 TRPC4/MOR, membrane potential dye fluorescence; channel activated by saturating DAMGO dose; 920 tested, 42% active;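 active = compounds whose fluorescence signal differed from control wells by over 3 SD, either direction, in both duplicate plates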
TRPC4 spec: tests whether TRPC6 inhibitors also affect mouse TRPC4 | shares compounds with TRPC6 inh | HEK293 TRPC4/mu-opioid, membrane potential fluorescence | activity change, negative = inhibition, % at 10 µM | 920 tested, 61% active | AID 2777;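 active = rise or fall in signal beyond 3 SD of buffer-only wells in both replicate plates, either sign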;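 also: integrated kinetic ratio of fluorescence range over baseline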
HEK293 MPD ctr 2-1: second counter-screen for TRPC6 inhibitors: parental HEK293 cells. 920 tested, 31% active. shares compounds with TRPC6 inh. AID 2779. signal change vs control, % at 10 µM. parental HEK293 membrane potential dye fluorescence; maximal acetylcholine challenge after compound addition;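 active = membrane potential signal moving either way by over 3 SD of the maximum-effect control, in both duplicate plates, meaning non-specific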
HEK293 MPD ctr-1: parental HEK293 nonspecific activity of TRPC6 inhibitors. parental HEK293 membrane potential dye fluorescence. 920 tested, 60% active. membrane potential signal change, % at 10 µM. shares compounds with TRPC6 inh;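 active = membrane potential signal shifting up or down by more than 3 SD of buffer-only wells, on both duplicate plates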
HEK293 MPD ctr-2: parental HEK293 nonspecific activity of TRPC6 modulators | membrane potential signal change, % at 10 µM | membrane potential dye fluorescence | shares compounds with TRPC6 inh | 2,400 tested, 51% active;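 active = membrane potential signal moves up or down beyond 5 SD from buffer-only wells, on both duplicate plates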
HEK293 MPD ctr 2-2: parental HEK293 nonspecific activity of TRPC6 modulators, second screen; shares compounds with TRPC6 inh; membrane potential dye fluorescence; after compound, maximal acetylcholine stimulation; inhibition, % at 10 µM; 2,400 tested, 14% active; AID 488926;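 active = membrane potential signal drops by more than 5 SD from the mean control signal, in both duplicate plates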;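 also: plate controls were acetylcholine ECmax control wells for no effect and buffer only wells for full effect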
TRPC4/MOR mod: mouse TRPC4 off-target activity of TRPC6 modulators | 2,400 tested, 69% active | shares compounds with TRPC6 inh | percent change from control (negative = decrease, positive = increase), % at 10 µM | HEK293 TRPC4/mu-opioid, membrane potential fluorescence;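 active = membrane potential signal moved up or down beyond 5 SD of buffer control wells, in both duplicate plates, actives on both sides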;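 also: plate controls were assay buffer wells for no effect and DAMGO maximal-effect wells for full effect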
TRPC4 ctr inh 2: second selectivity test of TRPC6 modulators against mouse TRPC4; inhibition, % at 10 µM; HEK293 TRPC4/mu-opioid, membrane potential dye fluorescence; stimulated with maximal-effect DAMGO; 2,400 tested, 55% active; AID 488928; shares compounds with TRPC6 inh;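 active = drop in membrane potential signal beyond 5 SD of the control wells in both duplicate plates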;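 also: TRPC4 counter screen for TRPC6 hits run under conditions tuned for TRPC6 not TRPC4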
TRPC6 inh conf: mouse TRPC6 inhibitor confirmation | shares compounds with TRPC6 inh | HEK293-TRPC6, membrane potential dye, ACh-evoked depolarization | inhibition, % at 10 µM | 3,300 tested, 43% active;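 active = fluorescence ratio falls more than 5 SD below the full-stimulation control mean, in both duplicate runs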;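 also: integrated fluorescence ratio of peak minus minimum over baseline after agonist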
TRPC6 act conf: mouse TRPC6 activator confirmation | shares compounds with TRPC6 inh | HEK293-TRPC6 membrane potential dye fluorescence, FDSS | activation, % at 10 µM | 2,800 tested, 11% active | AID 488961;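 active = ratio signal rise beyond 5 SD above unstimulated control wells' mean, seen in both duplicate runs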;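 also: plate controls were buffer EC0 wells for no effect and acetylcholine ECmax response for full effect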
Starred values were filed as active, the others as inactive; i = inactive; · = not tested or not shown. Most compounds without a hit are left out; they make up all but 2.3% or so of the library.

SMILES	TRPC6 activator	TRPC4 act	TRPC6 inh	TRPC4 block	TRPC4 PAM	HEK293 MPD ctr-2	HEK293 MPD ctr 2-2	TRPC4/MOR mod	TRPC4 ctr inh 2	TRPC6 inh conf	TRPC6 act conf	others
COc1ccc(C(=O)OCC(=O)Nc2sccc2C(N)=O)cc1OC	i	i	i	i	i	·	·	·	·	·	·
CC1CCN(S(=O)(=O)c2cnc(Cl)c(Br)c2)CC1	i	i	-5.3*	i	i	i	i	i	i	68%*	·
CCOC(=O)c1ccc(NC(=S)NCc2ccco2)cc1	i	i	-9.3*	i	i	·	·	·	·	i	i	TRPC4 sel inh 2=i;TRPC4 spec=i;HEK293 MPD ctr 2-1=i;HEK293 MPD ctr-1=i
O=C(c1ccccc1)N1CCN(C2CCCCC2)CC1	i	i	i	i	i	·	·	·	·	·	·
CCN(Cc1nc(-c2cccc(C)c2)no1)C(=O)c1ccco1	i	i	i	i	i	·	·	·	·	·	·
CS(=O)(=O)N1CCN(C(=O)C2c3ccccc3Oc3ccccc32)CC1	i	i	-5.7*	i	i	i	i	18%*	i	42%*	·
O=[N+]([O-])c1cccc(-c2cc3cccc[n+]3cc2-c2cccc([N+](=O)[O-])c2)c1	i	i	-10*	i	i	-395%*	i	-74%*	70%*	56%*	i
CC1Cc2ccccc2N1C(=O)c1ccc(N2CCCCC2)c([N+](=O)[O-])c1 (stereo not drawn)	i	i	-5.8*	i	i	i	i	i	i	i	i
CCN(CC)c1ccc(C2Nc3cccc4cccc(c34)N2)cc1	i	i	-5.5*	i	i	i	i	i	i	i	i
CC(=O)c1cccc(Nc2cc(C)nc3ccccc23)c1	i	i	-5.6*	i	i	-120%*	i	-20%*	48%*	i	i
Cc1ccccc1NC(=O)CN1CCOCC1	14*	i	i	i	i	i	i	i	i	i	i
CCN(CCn1cccn1)C(=O)c1cc(COc2ccc(F)cc2Cl)on1	i	i	i	i	i	·	·	·	·	·	·
CCCCOc1ccc(CSC2=NCCN2)cc1[N+](=O)[O-]	i	i	i	i	i	·	·	·	·	·	·
COc1ccc(C=Nc2ccc3[nH]ncc3c2)c(O)c1	i	i	i	i	i	·	·	·	·	·	·
CCOC(=O)C1CCN(C(c2cc3ccc(C)c(C)c3[nH]c2=O)c2nnnn2C2CCCCC2)CC1 (stereo not drawn)	i	i	-8.8*	i	i	·	·	·	·	i	·	TRPC4 sel inh 2=i;TRPC4 spec=i;HEK293 MPD ctr 2-1=i;HEK293 MPD ctr-1=i
COc1ccc(Cl)cc1C(=O)NCCCn1ccnc1	i	i	i	i	i	·	·	·	·	·	·
COc1cc(OC)c(C(=O)Nc2ccncc2)cc1OC	i	i	-5.1*	i	i	i	72%*	-8.5%*	36%*	46%*	i
CCN(CC)CC#CCC(C)(c1ccccc1)c1ccccc1	i	i	-5*	i	i	142%*	i	36%*	i	i	·
COc1ccc(S(=O)(=O)N2CCCCCC2)cc1NC(=O)Cc1ccccc1F	16*	i	-8.9*	i	i	i	i	i	i	i	i
CCOC(=O)c1cn(CC)c2cc3c(cc2c1=O)OCO3	i	i	-5.8*	i	i	-126%*	i	-32%*	32%*	i	i
Clc1ccc(CN2C3=NCCCN3c3ccccc32)cc1	i	i	i	i	i	·	·	·	·	·	·
CN(C)CCCn1c2c(c(SCC(=O)Nc3cccc4ccccc34)nc1=O)CCCC2	i	i	-5.3*	i	i	i	i	i	46%*	i	i
Cc1cc2oc(=O)cc(CN3CCN(C/C=C/c4ccccc4)CC3)c2cc1O	i	i	i	i	i	·	·	·	·	·	·
CCOC(=O)c1ccc2[nH]cc(C(C)=O)c(=O)c2c1	i	i	-7.5*	i	i	·	·	·	·	i	i	TRPC4 sel inh 2=i;TRPC4 spec=-26%*;HEK293 MPD ctr 2-1=i;HEK293 MPD ctr-1=-422%*
Cc1cc(Cc2ccc([N+](=O)[O-])cc2)c(C)cn1	i	i	i	i	i	·	·	·	·	·	·
Cn1cc(S(=O)(=O)Oc2ccccc2)c(=O)n(C)c1=O	i	i	i	i	i	·	·	·	·	·	·
CC(C)(C)C(=O)Cn1c(=N)n(Cc2ccccc2)c2ccccc21	i	i	i	i	i	·	·	·	·	·	·
CC(=O)NCCNC(=O)C1CCCCN1S(=O)(=O)c1ccccc1 (stereo not drawn)	i	i	i	i	i	·	·	·	·	·	·
Cn1c(=O)n(Cc2ccc(F)cc2)c(=O)c2c1nc1n2CCCN1Cc1ccccc1	i	i	-5.1*	i	i	i	i	i	i	i	i
CCOC(=O)c1nc2cc3n(c(C)c-2c1C)C(C)C(CC)=C3C (stereo not drawn)	i	i	-6.5*	i	i	158%*	174%*	24%*	34%*	52%*	i

Compound activity (PubChem)
